The target of data set [1] is T1, Alpha-1A adrenergic receptor (Homo sapiens, UniProt P35348).
T1 sequence (P35348 whole entry): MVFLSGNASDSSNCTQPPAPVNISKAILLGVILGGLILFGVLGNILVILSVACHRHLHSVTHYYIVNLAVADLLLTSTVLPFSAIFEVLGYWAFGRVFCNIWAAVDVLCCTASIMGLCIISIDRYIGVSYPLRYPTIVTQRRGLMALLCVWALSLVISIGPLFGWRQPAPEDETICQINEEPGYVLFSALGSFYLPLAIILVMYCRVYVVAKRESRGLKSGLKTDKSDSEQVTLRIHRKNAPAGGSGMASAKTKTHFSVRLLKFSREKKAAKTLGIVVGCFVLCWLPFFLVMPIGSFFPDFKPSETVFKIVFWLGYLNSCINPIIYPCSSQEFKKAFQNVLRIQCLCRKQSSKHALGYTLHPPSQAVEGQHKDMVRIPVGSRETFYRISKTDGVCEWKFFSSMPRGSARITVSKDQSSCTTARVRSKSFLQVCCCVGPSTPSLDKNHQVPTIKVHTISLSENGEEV
The data set can be described thus: Displacement of [3H]prazosin from human alpha1A-adrenoceptor expressed in CHO cell membranes measured after 30 mins. The method in brief:
(§1)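 Membranes (30 µg protein) from stably transfected CHO cells, each expressing one human α1 subtype, incubated 30 min at 25 °C in 50 mM Tris-HCl pH 7.4 with 0.1-0.4 nM [3H]prazosin and competitor 1 pM-10 µM. Nonspecific binding defined with 10 µM phentolamine. Filtration over PEI-treated filters. Ki from IC50 via Cheng-Prusoff; 2-3 experiments in triplicate.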
In general terms: In a radioligand displacement assay an active substance lowers the binding of a labelled ligand.

Data set [2] concerns the target T2, Alpha-1B adrenergic receptor (Homo sapiens, UniProt P35368).
T2 sequence (P35368 whole entry): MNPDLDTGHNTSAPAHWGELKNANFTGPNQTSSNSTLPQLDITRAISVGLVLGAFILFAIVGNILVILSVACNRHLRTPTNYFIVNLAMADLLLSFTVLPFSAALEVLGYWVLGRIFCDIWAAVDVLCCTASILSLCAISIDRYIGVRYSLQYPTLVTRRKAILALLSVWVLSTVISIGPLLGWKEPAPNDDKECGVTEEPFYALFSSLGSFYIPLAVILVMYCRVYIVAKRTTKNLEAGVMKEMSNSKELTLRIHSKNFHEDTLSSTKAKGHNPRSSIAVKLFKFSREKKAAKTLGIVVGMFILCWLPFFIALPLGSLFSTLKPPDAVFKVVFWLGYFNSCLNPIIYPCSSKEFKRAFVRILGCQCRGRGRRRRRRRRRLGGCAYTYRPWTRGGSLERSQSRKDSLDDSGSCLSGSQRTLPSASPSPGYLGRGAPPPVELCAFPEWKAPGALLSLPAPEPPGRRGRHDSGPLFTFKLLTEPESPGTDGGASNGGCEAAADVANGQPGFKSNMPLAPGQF
Nature of the data set: Displacement of [3H]prazosin from human alpha1B-adrenoceptor expressed in CHO cell membranes measured after 30 mins. The essentials:
as §1

In data set [3] the target is T3, Alpha-1D adrenergic receptor (Homo sapiens, UniProt P25100).
T3 sequence (P25100 whole entry): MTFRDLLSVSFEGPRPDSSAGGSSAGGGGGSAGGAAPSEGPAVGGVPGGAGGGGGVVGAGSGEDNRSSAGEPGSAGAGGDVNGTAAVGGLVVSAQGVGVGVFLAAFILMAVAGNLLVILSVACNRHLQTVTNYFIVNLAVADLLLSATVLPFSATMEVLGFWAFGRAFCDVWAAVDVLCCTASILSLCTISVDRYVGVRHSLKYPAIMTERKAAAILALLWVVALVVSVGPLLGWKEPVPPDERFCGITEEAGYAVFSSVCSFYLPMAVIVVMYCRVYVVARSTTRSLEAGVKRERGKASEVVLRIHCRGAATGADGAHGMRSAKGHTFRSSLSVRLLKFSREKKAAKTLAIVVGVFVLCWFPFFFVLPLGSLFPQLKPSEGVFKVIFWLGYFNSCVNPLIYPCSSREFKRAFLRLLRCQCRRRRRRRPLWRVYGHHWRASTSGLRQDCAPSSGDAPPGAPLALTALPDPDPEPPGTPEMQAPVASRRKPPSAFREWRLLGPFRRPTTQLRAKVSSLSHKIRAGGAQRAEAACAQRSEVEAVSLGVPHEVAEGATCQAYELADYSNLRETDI
The data set can be described thus: Displacement of [3H]prazosin from human alpha1D-adrenoceptor expressed in CHO cell membranes measured after 30 mins. The method in brief: as §1

Data set [4] concerns the target T4, Alpha-1A adrenergic receptor (Rattus norvegicus) (UniProt P43140).
T4 sequence (whole entry): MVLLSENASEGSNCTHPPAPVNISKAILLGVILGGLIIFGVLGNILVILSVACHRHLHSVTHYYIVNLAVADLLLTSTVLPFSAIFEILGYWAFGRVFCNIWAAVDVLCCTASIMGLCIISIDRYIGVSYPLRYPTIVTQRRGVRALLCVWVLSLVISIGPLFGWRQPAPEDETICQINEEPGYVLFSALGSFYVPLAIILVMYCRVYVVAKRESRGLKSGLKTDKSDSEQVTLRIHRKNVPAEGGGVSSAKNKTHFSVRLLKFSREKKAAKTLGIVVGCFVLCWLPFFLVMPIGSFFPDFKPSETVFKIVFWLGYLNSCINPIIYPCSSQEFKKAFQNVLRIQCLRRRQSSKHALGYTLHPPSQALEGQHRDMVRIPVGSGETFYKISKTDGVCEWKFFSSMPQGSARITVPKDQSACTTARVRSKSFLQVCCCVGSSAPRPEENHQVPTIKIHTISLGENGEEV
Nature of the data set: Antagonist activity at alpha1A-adrenoceptor in Wistar rat prostatic vas deference assessed as inhibition of (-)-NE-induced contractions preincubated for 60 mins before (-)-NE challenge measured after 45 mins. The method in brief:
(§2)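 Male Wistar rats (275-300 g); prostatic vas deferens segments (2 cm) under 0.35 g tension at 37 °C in Tyrode with cocaine, aerated 5% CO2/95% O2. Tissue primed twice with 10 µM (-)-NE, then a cumulative isotonic (-)-NE curve. Antagonist equilibrated 60 min before a repeat curve. Line 1 gives pKB = log(DR-1) - log[B] at one or two concentrations; line 4 gives pA2 from Schild plot, slope constrained to -1. Mean ± SE, 4-5 experiments.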

The target in data set [5] is T5, Alpha-1B adrenergic receptor (Rattus norvegicus, UniProt P15823).
T5 sequence (P15823 whole entry): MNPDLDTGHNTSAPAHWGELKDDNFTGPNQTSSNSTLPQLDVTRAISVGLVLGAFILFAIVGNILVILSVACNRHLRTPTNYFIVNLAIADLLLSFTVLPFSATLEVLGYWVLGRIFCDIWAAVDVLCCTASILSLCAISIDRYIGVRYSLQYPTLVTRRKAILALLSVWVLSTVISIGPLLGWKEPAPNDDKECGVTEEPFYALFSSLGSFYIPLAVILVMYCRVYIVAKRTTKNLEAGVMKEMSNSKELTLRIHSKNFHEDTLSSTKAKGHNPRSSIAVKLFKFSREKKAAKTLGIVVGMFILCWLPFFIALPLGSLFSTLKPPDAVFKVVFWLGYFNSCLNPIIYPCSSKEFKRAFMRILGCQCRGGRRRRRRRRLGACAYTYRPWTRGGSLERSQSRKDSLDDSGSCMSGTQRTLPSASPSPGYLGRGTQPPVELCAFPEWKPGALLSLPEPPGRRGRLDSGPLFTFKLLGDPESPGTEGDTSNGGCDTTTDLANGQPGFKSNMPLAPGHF
Nature of the data set: Antagonist activity at alpha1B-adrenoceptor in Wistar rat spleen assessed as inhibition of phenylphrine-induced contractions measured after 30 mins in presence of (+/-)-propranolol hydrochloride. The following applies: 0.5 h. The method in brief: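 Male Wistar rat spleen strips in Krebs-type solution at 37 °C with (±)-propranolol 4 µM, under 1 g resting tension, equilibrated 2 h. Cumulative isometric phenylephrine curves at 30 min intervals; first discarded, second used as control, then a curve after 30 min antagonist incubation. pKB = log(DR-1) - log[B] from ED50 ratio. Mean ± SE, 4-5 experiments.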

For data set [6], the target named is T6, Alpha-1D adrenergic receptor (Rattus norvegicus) (UniProt P23944).
T6 sequence (whole entry): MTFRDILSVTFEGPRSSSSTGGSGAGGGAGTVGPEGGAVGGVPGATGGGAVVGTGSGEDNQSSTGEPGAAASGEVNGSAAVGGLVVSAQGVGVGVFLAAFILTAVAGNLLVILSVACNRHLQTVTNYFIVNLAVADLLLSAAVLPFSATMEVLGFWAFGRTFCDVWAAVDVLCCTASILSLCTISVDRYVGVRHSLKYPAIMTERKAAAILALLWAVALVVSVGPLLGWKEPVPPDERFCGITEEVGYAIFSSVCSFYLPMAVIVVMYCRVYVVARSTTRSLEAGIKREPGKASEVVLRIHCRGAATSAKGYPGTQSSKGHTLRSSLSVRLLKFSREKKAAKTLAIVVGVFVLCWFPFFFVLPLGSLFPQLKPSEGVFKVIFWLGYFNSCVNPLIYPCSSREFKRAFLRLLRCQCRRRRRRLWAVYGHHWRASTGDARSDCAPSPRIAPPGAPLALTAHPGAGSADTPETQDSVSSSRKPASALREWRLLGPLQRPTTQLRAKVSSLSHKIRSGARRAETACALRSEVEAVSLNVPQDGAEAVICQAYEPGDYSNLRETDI
Nature of the data set: Antagonist activity at alpha1D-adrenoceptor in Wistar rat thoracic aorta assessed as inhibition of (-)-NE-induced contractions preincubated for 60 mins before (-)-NE challenge measured after 1 hr in presence of normetanephrine hydrochloride and (+/-)-propranolol hydrochloride. The essentials:
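Male Wistar rat thoracic aorta strips, endothelium rubbed off and checked by loss of 100 µM acetylcholine relaxation after 1 µM (-)-NE contraction. Krebs solution, 1 g tension, at least 2 h equilibration. Isometric cumulative (-)-NE curves at 1 h intervals; third used as control, fourth after 60 min antagonist. pKB from the ED50 dose ratio. Mean ± SE, 4-5 experiments.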

Data set [7] has as its target T7, Alpha-1A adrenergic receptor (Rattus norvegicus, UniProt P43140).
T7 sequence (P43140 whole entry): T4 sequence (whole entry)
Nature of the data set: Competitive antagonist activity at alpha1A-adrenoceptor in Wistar rat prostatic vas deference assessed as inhibition of (-)-NE-induced contractions preincubated for 60 mins before (-)-NE challenge measured after 45 mins by Schild plot analysis. The conditions noted are these: read-out: pA2 (converted). The method in brief:
as §2

`COc1ccccc1N1CCN(CCc2ccc3c(c2)OCO3)CC1`: the results for the Ki in data set [1], in data set [2] and in data set [3] were 3.47 nM, 5.25 nM and 1.26 nM, respectively. The pKb in data set [4] is 8.47; in data set [5] it was 8.11; in data set [6], 8.57.
In the case of `CCOc1ccccc1N1CCN(CCc2ccc(OC)cc2)CC1`, the Ki was 1.12 nM in data set [1], 10.2 nM in data set [2] and 1.35 nM in data set [3]. Also, the pKb was found to be 8.89 in data set [4], 7.91 in data set [5] and 8.23 in data set [6].
Regarding `CCOc1ccccc1N1CCN(CCc2ccc(OC)c(OC)c2)CC1`, the results for the Ki in data set [1], in data set [2] and in data set [3] were 2.09 nM, 15.8 nM and 0.603 nM, respectively. Further, the pKb in data set [4] turned out to be 9.1; in data set [5] it was 8.89; in data set [6], 8.79.
With `COc1ccc(CCN2CCN(c3ccccc3OC(C)C)CC2)cc1OC`, the Ki in data set [1] is 2 nM; in data set [2], 10.5 nM; in data set [3], 1.35 nM. The figures for the pKb in data set [4], in data set [5] and in data set [6] were 9.55, 8.74 and 9.12, respectively.
For the compound `COc1ccc(CCN2CCN(c3ccccc3OC(C)C)CC2)cc1`, the values for the Ki in data set [1], in data set [2] and in data set [3] were 2.24 nM, 14.8 nM and 3.09 nM, respectively.
Take `COc1ccccc1N1CCN(CCc2ccccc2)CC1`: the Ki was 31.6 nM in data set [1], 91.2 nM in data set [2] and 16.6 nM in data set [3]. For the same compound, the pKb is 7.76 in data set [4], 7.82 in data set [5] and 8.5 in data set [6].
As for `COc1cccc(CCN2CCN(c3ccccc3OC(C)C)CC2)c1`, the Ki is 2.75 nM in data set [1], 13.8 nM in data set [2] and 1.32 nM in data set [3]. In addition, the pKb in data set [4] came to 8.87; in data set [5], 8.92; in data set [6], 9.46.
As for `CCOc1ccccc1N1CCN(CCc2ccc3c(c2)OCO3)CC1`, the inhibition constant Ki in data set [1] is 1.12 nM; in data set [2] it was 5.37 nM; in data set [3] it was 1.51 nM. For the same compound, the pKb in data set [4] came to 9.09; in data set [5], 8.85; in data set [6], 8.84.
On to `CCOc1ccccc1N1CCN(CCc2cccc(OC)c2)CC1`, for which the Ki was 2.95 nM in data set [1], 25.1 nM in data set [2] and 2.57 nM in data set [3]. Moreover, the pKb was determined as 8.39 in data set [4], 8.13 in data set [5] and 8.11 in data set [6].
Regarding `CC(C)Oc1ccccc1N1CCN(CCc2ccccc2)CC1`, the Ki in data set [1] is 5.01 nM; in data set [2] it was 77.6 nM; in data set [3], 4.57 nM. The pKb was determined as 8.29 in data set [4], 7.94 in data set [5] and 8.59 in data set [6].
With `CC(C)Oc1ccccc1N1CCN(CCc2ccc3c(c2)OCO3)CC1`, the values for the Ki in data set [1], in data set [2] and in data set [3] were 0.389 nM, 12.9 nM and 1.74 nM, respectively. The pKb in data set [4] was determined as 8.27; in data set [5], 8.03; in data set [6], 8.33. The Kb in data set [7] is 4.17 nM.

As a reminder, the Ki is the equilibrium dissociation constant of an inhibitor or competing ligand from its target. As a reminder, the pKb is −log10 of the Kb, conventionally taken in molar units.
